# The entries come from a sample that favours hits as a whole.
# HCT116 bCat-KO = primary screen for growth suppressors in beta-catenin knockout HCT116 cells (colon tumor, human); HCT116 beta-catenin knockout viability, CellTiter-Glo, 60 h; stronger effect = lower value; viability, % at 10 µM; actives 1.5% (n = 140,000); AID 818, 2007;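 active = viability at or under a set limit, the compound median less 4 SD, cut at about 6% in these data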;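 note: 0% = Hyamine 1622 control at 20 µM and 100% = untreated cell control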
# HUVEC prolif 384 = inhibitors of HUVEC proliferation, primary screen, cell-based, 384-well | CellTiter-Glo luminescence, 72 h; stronger effect = lower value | viability, % at 10 µM (by protocol) | actives 1.1% (n = 86,000);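 active = viability at or below 30%; inactive = viability above 30%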;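 note: 100% = median luminescence of DMSO-only cell control wells on each plate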
# H69AR inhibit = proliferation blockers of H69AR lung cancer cells, primary screen, cell-based, human, 86K library | actives 6% (n = 85,000) | viability, % at 10 µM | AID 598, 2007 | H69AR lung tumor viability, ATP luminescence, 72 h; stronger effect = lower value;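 active = viability at or below 40%; inactive = viability above 40%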;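 note: multidrug resistant small cell line overexpressing MRP-1 efflux transporter; 100% = mean luminescence of untreated control wells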
# Pyk2 oligo antag = antagonists of Pyk2 self-association, primary screen, Q293 cells, FERM NanoBiT luminescence, HTS | Protein-tyrosine kinase 2-beta (Homo sapiens), Q14289 | stronger effect = lower value | z-score (the deposit names both 25 µM and 10 µM) | actives 0.83% (n = 99,000) | AID 1347419, 2020;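 active = Z-score of -3 or lower, scaled per plate to the spread of control and sample wells; inactive = z-score above -3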;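 note: negative z-score means lost luminescence so less FERM oligomerization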
# Lung fibro prol = antiproliferative effect on LL 47 fibroblasts – human, LL 47 cells, CellTiter-Glo luminescence, primary screen. LL 47 human lung fibroblast viability, ATP luminescence; stronger effect = lower value. viability, % at 10 µM. actives 1.1% (n = 85,000);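 active = viability at or below 50% in the single dose screen; inactive = viability above 50%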;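 note: compound exposure lasted 72 h before the ATP readout; 100% = median luminescence of untreated cell-only wells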
#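 Assay system: human lung fibroblast line LL 47, low passage. Input: 1,150 fibroblasts seeded per well. Times: overnight cell rest, 72 h compound treatment at 37 °C. Evaluation: % viability of median cell-only signal. Technique: luminescent ATP detection, CellTiter-Glo. Control set: cell-only wells, no compound.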
# PTEN del growth = growth suppression of PTEN-null HCT116, primary screen, cell-based, CellTiter-Glo; HCT116 PTEN-null viability, 60 h; stronger effect = lower value; viability, % at 10 µM; actives 1.2% (n = 140,000);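 active = viability at or below a set limit, 4 SD under the median of all tested compounds, cut at about 3.7% in these data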;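 note: PTEN knockout HCT116 line with beta catenin targeted HCT116 as companion control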
# * hit, by the source's call; . = not tested or not shown.
SMILES,HCT116 bCat-KO,HUVEC prolif 384,H69AR inhibit,Pyk2 oligo antag,Lung fibro prol,PTEN del growth
COc1cc(NC(=O)CSc2nc3ccccc3c(=O)n2C)ccc1NC(=O)c1ccco1,98,50,24*,-1.4,71,103
O=C(c1ccco1)N1CCN(C(=O)N2c3ccccc3Sc3ccccc32)CC1,14,38,32*,-0.73,50,14
COC(=O)CSc1nc(N)c(C#N)c(-c2ccco2)c1C#N,69,.,.,1.2,.,71
O=C(c1ccc(Br)cc1)c1cc(-c2ccccn2)c(N2CCOCC2)s1,88,.,.,-0.28,.,76
CN1CCN(Cc2nc3ccccc3c(=O)n2Cc2nc(-c3ccc([N+](=O)[O-])cc3)cs2)CC1,0.8*,.,.,.,.,0.5*
CCOc1ncccc1C(=O)Nc1cccc(C(=O)Nc2cccc(S(=O)(=O)CCO)c2)c1,84,71,30*,-1.7,93,79
Cn1c(Cc2cccc3ccccc23)nnc1SCc1ccc([N+](=O)[O-])cc1,80,.,.,.,.,77
Cc1ccc(Cl)cc1N1CCN(C(=O)Cc2cn(C)c3ccccc23)CC1,56,77,34*,0.06,83,51
CC1CCCC(C)N1C(=O)Cn1cc(/C=C2/C(=O)Nc3ccccc32)c2ccccc21 (stereo not given),58,76,23*,-3,82,51
COc1cc2c(cc1OC)C(c1ccccc1O)N(C1CC(=O)N(c3ccccc3)C1=O)CC2 (stereo not given),99,103,97,-0.65,103,112
COC(=O)c1sccc1NC(=O)Cc1ccc(Br)cc1,93,.,.,.,.,95
C=CCn1c(=O)/c(=C/c2cc(OC)c(OC)c(OC)c2)s/c1=C(/C#N)c1nc2ccccc2n1C,48,50,10*,-1.3,55,56
CC(C)(C)c1cccc(/C=N/O)c1O,83,107,104,-0.5,102,.
COc1cccc(NC(=S)N(CCCN2CCOCC2)Cc2cn(C)c3ccccc23)c1,77,.,.,.,.,74
CC1=C(C(=O)Nc2cc(C)ccc2C)C(c2cccs2)NC(=S)N1 (stereo not given),99,.,.,1.8,.,90
Cc1c(Cl)cnc(NC(=O)COC(=O)c2cc3c(s2)CCC(C)C3)c1Cl (stereo not given),92,.,.,.,.,86
CCc1nc2c(cnn2-c2ccc(Cl)cc2)c(=O)n1-c1ccc2c(c1)OCCO2,3.3*,94,51,0.86,91,6
N#Cc1ccccc1Cn1cc(/C=C/[N+](=O)[O-])c2ccccc21,2.1*,.,.,.,.,1.4*
Cc1ccnc(NC(NC(=O)C(C)C)(C(F)(F)F)C(F)(F)F)c1,102,.,.,.,.,95
CC12CCC(c3c(C(=O)O)nn(-c4ccccc4)c31)C2(C)C (stereo not given),93,107,85,0.59,98,103
COc1cc2ccc(=O)oc2c(O)c1OCC=C(C)C,80,88,37*,0.08,100,93
Oc1c(C(Nc2ccccn2)c2ccccn2)ccc2cccnc12 (stereo not given),3.0*,55,6.4*,0.01,5.0*,2.5*
Cc1cc(C)nc(SCc2nnc(SCC(=O)Nc3nc(-c4ccccc4)cs3)n2C)n1,85,92,48,0.66,101,97
O=C(NC1CCCC1)c1cnn2c(C(F)(F)F)cc(-c3ccc4c(c3)OCO4)nc12,11,28*,17*,0.18,84,7
CSc1cc(-c2ccccc2)n(Cc2ccc(Cl)cc2Cl)c(=O)c1C#N,96,93,36*,-0.13,94,102
SMILES,HCT116 bCat-KO,HUVEC prolif 384,H69AR inhibit,Pyk2 oligo antag,Lung fibro prol,PTEN del growth
CCCn1c(NC(=O)c2ccc(C)cc2)nc2ccccc21,26,87,52,-0.41,67,37
CC(C)c1nc(SCC(=O)N2CCCC2)c2ccccc2n1,72,84,29*,0.14,82,75
C=CCn1c(=O)/c(=C\c2ccsc2)s/c1=C(/C#N)C(=O)NCCN1CCOCC1,90,85,78,0.27,93,99
N=c1c2c(-c3ccccc3)c(-c3ccccc3)oc2ncn1CCCN1CCOCC1,41,8.9*,46,-0.41,79,43
CC(NC(=O)CCl)c1ccc(Cl)c(Cl)c1 (stereo not given),2.9*,.,.,1.1,.,3.8*
O=C(c1coc(=O)c(Br)c1)N1CCCc2ccccc21,91,85,-0.6*,0.1,85,84
O=C(N/N=C/C=C\c1ccccc1[N+](=O)[O-])c1cc(-c2ccc3ccccc3c2)n[nH]1,4.7*,.,.,.,.,5
COc1ccc(S(=O)(=O)CCC(=O)Nc2ccc(OC)cc2OC)cc1,92,94,84,1.1,97,92
Cc1ccc(C(=O)N/N=C\c2cc3c(cc2Br)OCO3)s1,97,.,.,.,.,95
CC(Oc1ccccc1)C(=O)NNC(=O)c1ccccn1 (stereo not given),10,.,.,.,.,7
Oc1nc(Nc2cccc(Cl)c2)sc1/C=C1\C=Nc2ccccc21,70,.,.,.,.,68
COc1ccc(OCCSc2nnc(Cc3cccc4ccccc34)n2N)cc1,91,.,.,.,.,80
CCOc1ccc(-n2c(SCC(=O)c3c(N)n(C)c(=O)n(C)c3=O)nnc2-c2cccnc2)cc1,95,.,.,.,.,100
COc1cc2c(cc1NC(=O)c1cccnc1)oc1ccccc12,88,64,35*,-1.1,84,85
NC(=O)C1CCN(c2nc(-c3ccccc3)nc3c2oc2ccccc23)CC1,9,62,.,-0.59,90,14
Cc1cc2c(ccc3c2no[n+]3[O-])nn1,69,99,37*,1.1,92,72
O=C(NCC1CCCO1)C1CCCCN1S(=O)(=O)c1ccc(F)cc1 (stereo not given),87,102,92,0.84,106,91
Cn1nc(N)c2c(-c3ccccc3)c(C#N)c(N)nc21,92,.,.,.,.,93
COc1ccc2nc(NC(=O)CSc3nc4ccccc4o3)sc2c1,99,86,7.1*,0.13,95,103
COC(=O)C1=C(C)NC(C)=C(C(=O)OC)C1c1cc2ccc(C)cc2[nH]c1=O,83,69,20*,0.96,79,79
CC(C)OP(=O)(OC(C)C)C(NC(=O)c1ccc(Br)cc1)c1ccccc1 (stereo not given),68,78,28*,0.72,94,51

# Compound activity deposited in PubChem by several laboratories.
